Screening data as filed in PubChem BioAssay.
APP 5'UTR act = activates APP 5'UTR luciferase reporter; SH-SY5Y APP 5'UTR luciferase reporter, luminescence; zero percent = DMSO vehicle wells; activation, % at 2 µM; 190,000 compounds, 1% hits; AID 1276;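 active = activation above a set limit, based on mean plus 3 SD of controls, cut at about 140% in these data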
NF-kB expr up = NF-kB expression increase, human neuronal cells; NF-kB reporter expression; stronger effect = higher value; fold change at 12.5 µM; 190,000 compounds, 1.6% hits; in the data active = fold change above about 3.3
STAT3 activator = STAT3 signaling activation | U3A cells, IL-6 STAT3-luciferase reporter, luminescence; 100% = signal with IL-6 EC80 alone | activation (% of control), % at 5.6 µM | 190,000 compounds, 0.91% hits | AID 871;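 active = activation above the screen-wide mean of compound activation plus 3 SD, cut at about 130% in these data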;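 also: 0% = background luminescence of wells with medium and substrate only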
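Test system: Human STAT1-deficient U3A cells with stable STAT3-luciferase reporter | Also added: Interleukin-6, 33 ng/mL | Timing: Compound pre-incubation 1 h before IL-6, then 6 h stimulation at 37 °C | Technique: Luciferase reporter luminescence | Read-out: Percent of IL-6-only median luminescence | Benchmarks: IL-6-only wells as 100% reference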
STAT3 inh = inhibitors of IL-6 induced STAT3 signaling. 190,000 compounds, 0.89% hits. AID 862. U3A cells, IL-6 STAT3-luciferase reporter, luminescence; host cell line lacks STAT1. inhibition, % at 5.5 µM;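 active = inhibition above the mean inhibition across all screened compounds plus 3 SD, cut at about 44% in these data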;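 also: 0% = DMSO only wells and 100% = 100 µM nifuroxazide control wells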
STAT1 act = STAT1 signaling activation. NIH 3T3 STAT1-luciferase reporter, IFN-gamma, luminescence; 100% = IFN-gamma alone, no compound. activation (% of control), % at 5.5 µM. 200,000 compounds, 2.6% hits;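 active = activation above the screen-wide mean activation plus 3 SD, cut at about 130% in these data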;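 also: raw ratio to IFN-gamma control signal so 100% means no change and 0% no light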
STAT1 inh = reduces IFN-gamma driven STAT1 reporter signal | 200,000 compounds, 0.35% hits | NIH 3T3 STAT1-luciferase reporter, luminescence | inhibition, % at 5.5 µM;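 active = inhibition above a set limit, the mean inhibition across all tested compounds plus 3 SD, cut at about 34% in these data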;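 also: 0% = IFN-gamma with DMSO and 100% = IFN-gamma with 300 µM nifuroxazide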
STAT1 act conf = STAT1 activation, confirmation assay. shares compounds with STAT1 act. NIH 3T3 STAT1-luciferase reporter, IFN-gamma potentiation, luminescence; 100% = IFN-gamma EC80 alone, no compound. activation (% of control), % at 5.7 µM. 1,200 compounds, 97% hits. AID 1262;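 active = activation above a set limit carried over from the earlier primary STAT1 screen, cut at about 140% in these data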;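 also: simple ratio to median IFN-gamma plus DMSO wells so 0% means no light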
NFkB act = activates NF-kappaB, counter-screen to STAT1 activators | 1,200 compounds, 43% hits | HEK293T NF-kB luciferase reporter, TNF-alpha stimulated, luminescence; 100% = TNF-alpha with vehicle only | activation (% of control), % at 5.7 µM | AID 1306 | shares compounds with STAT1 act;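 active = activation above the mean of solvent-only control wells plus 3 SD, set per campaign, cut at about 130% in these data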;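 also: TNF-alpha given at a submaximal dose yielding about 80% of full reporter signal; values are well signal over median control so 100% means no change and 0% no light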
STAT3 act STAT1c = human STAT3 activation in STAT1 activator counter-screen; shares compounds with STAT1 act; 1,200 compounds, 46% hits; activation (% of control), % at 5.7 µM; AID 1316; U3A cells STAT3-luciferase reporter, IL-6, luminescence; cells lack STAT1; 100 = IL-6 alone, no compound effect;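 active = activation above the solvent-only control well mean plus 3 SD, set per plate batch, cut at about 110% in these data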;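 also: 0% = no luminescence and 100% = median IL-6 plus DMSO wells; higher means more STAT3 reporter activation so hits are non-selective activators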
* = called active by the depositor; nt = no result given. The list is not random: actives were taken first. Their share in the collection is about 4.9%.

SMILES | APP 5'UTR act | NF-kB expr up | STAT3 activator | STAT3 inh | STAT1 act | STAT1 inh | STAT1 act conf | NFkB act | STAT3 act STAT1c
CC(C)COc1cccc(C(=O)NC(=S)NCc2cccnc2)c1 | 7.0 | 1.14 | 100.4 | -4.9 | 101.6 | -1.7 | nt | nt | nt
CCN(Cc1cc(=O)n2ccsc2n1)c1cccc2ccccc12 | 3.9 | 0.88 | 99.3 | -0.6 | 99.3 | 0.8 | nt | nt | nt
CCN(CC)c1ccc(NC(=O)c2ccccc2F)cc1 | 110.9 | 6.08* | 81.7 | 25.0 | 163.5* | -69.5 | 192.3* | 123.5 | 95.7
CC(C)Oc1cccc(C(=O)Nc2ccc(Br)cc2F)c1 | 139.2* | 6.07* | 76.2 | 30.6 | 162.1* | -69.5 | 208.7* | 118.9 | 91.0
Cc1ccc(C(O)(C(=O)NNc2ccc3ccccc3n2)c2ccc(C)cc2)cc1 | -5.0 | 1.91 | 108.4 | -10.3 | 104.4 | -4.9 | nt | nt | nt
Cc1nn(-c2ccccc2)c(N)c1C(O)(CSc1nccn1C)C(F)(F)F (stereo unspecified) | nt | 0.99 | 109.8 | -13.6 | 104.9 | -5.3 | nt | nt | nt
O=C(NCc1ccccn1)c1cc(-c2ccc(-c3ccccc3)cc2)nc2ccccc12 | 107.0 | 1.88 | 115.3 | -15.9 | 156.4* | -63.1 | 198.5* | 106.6 | 147.8*
CC(C)c1onc(C(=O)NCc2ccccc2)c1[N+](=O)[O-] | 7.1 | 1.13 | 99.3 | 3.6 | 92.0 | 9.1 | nt | nt | nt
C=CCN1C(=O)N/C(=C/c2ccccc2OCC(=O)Nc2ccc(F)cc2)C1=O | 9.6 | 1.43 | 97.5 | 0.7 | 99.2 | 3.1 | nt | nt | nt
Cc1cc(C)nc(SC2CCCCC2NS(=O)(=O)c2ccccc2)n1 (stereo unspecified) | nt | 1.08 | 92.7 | 8.8 | 103.7 | -4.2 | nt | nt | nt
Cc1cccc(-n2nnc(C(=O)Nc3ccc(F)cc3)c2N)c1 | 108.6 | 5.07* | 85.1 | 19.5 | 168.2* | -74.5 | 196.0* | 129.7 | 97.1
Cc1ccc(-n2ncc3c(NCc4ccco4)ncnc32)cc1C | 128.6 | 4.68* | 99.5 | 8.1 | 154.1* | -58.5 | 180.8* | 140.3* | 105.7
Cc1ccc(Nc2nnc(SCC(=O)NC(Cc3c[nH]c4ccccc34)C(=O)O)s2)cc1 (stereo unspecified) | -1.6 | 1.15 | 96.7 | 9.1 | 95.5 | 3.5 | nt | nt | nt
Oc1ccccc1CNc1ccc2c(c1)OCCO2 | 22.8 | 2.14 | 91.5 | 14.9 | 92.2 | 6.5 | nt | nt | nt
CCOCCCNc1nc2ccccc2[nH]1 | 2.2 | 1.02 | 99.7 | 3.9 | 99.5 | 0.5 | nt | nt | nt
O=C(O)CCCn1cc(NC(=O)COc2cc(F)ccc2[N+](=O)[O-])cn1 | 13.4 | 1.09 | 101.5 | 6.8 | 101.1 | -1.0 | nt | nt | nt
Cc1ccc(C)c(NC(=O)c2cnn3ccccc23)c1 | -5.4 | 1.21 | 82.5 | 28.9 | 110.9 | -12.0 | nt | nt | nt
C/C(CC(=O)Nc1ccc2c(c1)OCCO2)=N\NC(=O)C(=O)Nc1ccccc1C | 6.1 | 0.89 | 91.4 | 16.2 | 112.6 | -14.9 | nt | nt | nt
O=C(Nc1cccn2ncnc12)c1ccc(Cl)cc1 | -4.7 | 1.46 | 80.6 | 29.0 | 106.1 | -6.6 | nt | nt | nt
CC(=Nc1ccccc1)c1sc2ccccc2c1O | 132.5 | 6.31* | 123.6 | -22.7 | 190.5* | -99.0 | 228.0* | 133.3* | 150.5*
CC1=CN2C(=N)/C(=C/c3ccc(C)o3)C(=O)N=C2S1 | 160.8* | 4.3* | 91.0 | 5.9 | 201.1* | -111.0 | 249.4* | 141.3* | 103.5
ClC(Cl)(c1nnnn1-c1ccccc1)c1nnnn1-c1ccccc1 | -43.8 | 2.04 | 97.0 | 1.4 | 95.3 | 5.2 | nt | nt | nt
COc1ccc(NC(=O)c2ccc(N(C)S(C)(=O)=O)cc2)cc1OC | 5.4 | 1.25 | 96.6 | 5.4 | 106.7 | -5.4 | nt | nt | nt
